Measured values collected from several papers.
pEC50: −log10 of the molar value. Converted amounts (≈) assume the structure as drawn.

Compound	tested on	test	system	conditions	quantity	value
CCN1CCN(c2cc3c(cc2F)c(=O)c(C(=O)O)cn3C2CC2)CC1	Salmonella enterica	microbial growth	F98, TYPHIMURIUM	20 h, pH 7	MIC	0.0313 µg/mL (≈ 0.0871 µM)
O=c1cc(-c2ccc(O)c(O)c2)oc2cc(O)cc(O)c12	Helicobacter pylori	microbial growth, broth dilution	–	3.9 µg/mL	inhibition	100%
Cc1cc(NS(=O)(=O)c2ccc(N)cc2)no1	Salmonella enterica	microbial growth	ENTERITIDIS	20 h, pH 5.5	MIC	128 µg/mL (≈ 505 µM)
c1ccc(-c2cccc(Nc3nccc(NC4CCCCC4)n3)c2)cc1	BJ	cell growth or viability, ATP luminescence	–	72 h	pEC50	< 5.30
O=c1cc(-c2ccc(O)cc2)oc2cc(O)cc(O)c12	Helicobacter pylori	microbial growth, broth dilution	–	3.9 µg/mL	inhibition	100%
CO/N=C(\C(=O)N[C@@H]1C(=O)N2C(C(=O)O)=C(CSc3nc(=O)c(=O)[nH]n3C)CS[C@H]12)c1csc(N)n1	Salmonella enterica	microbial growth	F98, TYPHIMURIUM	20 h, pH 7	MIC	0.125 µg/mL (≈ 0.225 µM)
c1cncc(-c2cccc(Nc3nccc(NC4CCOCC4)n3)c2)c1	BJ	cell growth or viability, ATP luminescence	–	72 h	pEC50	< 4.62
CC[C@H]1OC(=O)[C@H](C)[C@@H](O[C@H]2C[C@@](C)(OC)[C@@H](O)[C@H](C)O2)[C@H](C)[C@@H](O[C@@H]2O[C@H](C)C[C@H](N(C)C)[C@H]2O)[C@](C)(OC)C[C@@H](C)C(=O)[C@H](C)[C@@H](O)[C@]1(C)O	Helicobacter pylori	microbial growth, broth dilution	–	0.24 µg/mL	inhibition	81.3%
CN(C)[C@@H]1C(O)=C(C(N)=O)C(=O)[C@@]2(O)C(O)=C3C(=O)c4c(O)cccc4[C@@](C)(O)[C@H]3C[C@@H]12	Salmonella enterica	microbial growth	ENTERITIDIS	20 h, pH 7.2	MIC	2 µg/mL (≈ 4.5 µM)
CNc1ccnc(Nc2cccc(-c3cccnc3)c2)n1	BJ	cell growth or viability, ATP luminescence	–	72 h	pEC50	< 4.70
Cc1ccc(-c2nc3ccccc3s2)cc1NC(=O)c1cc([N+](=O)[O-])c(NC2CCN(C)CC2)cc1Cl	BJ	cell growth or viability, ATP luminescence	–	–	pEC50	< 5.04
CCCCNc1ccnc(Nc2cccc(-c3cccnc3)c2)n1	BJ	cell growth or viability, ATP luminescence	–	72 h	pEC50	< 4.77
O=C(O)c1ccc(O)cc1	Helicobacter pylori	microbial growth, broth dilution	–	62.5 µg/mL	inhibition	100%
